Assay results collected from several papers.
Lines come from different studies, so protocols differ.
Target: Serine/threonine-protein kinase MRCK beta (CDC42BPB, Homo sapiens, UniProt Q9Y5S2)

SMILES | assay | conditions | remaining binding
Cc1cnc(Nc2ccc(C(=O)N3CCC(N4CCCC4)CC3)cc2)nc1-c1cc2ccccc2s1 | binding, competition with immobilised ligand | 1 µM | 59%
Nc1c(C(=O)NCc2ccc(C(=O)NCCCC3CCCCC3)cc2)cnn1-c1ccccc1 | cell-free assay, competition with immobilised ligand | 0.1 µM | 100%
O=C(NCCCN1CCOCC1)c1ccc(Nc2nccc(-c3cc4ccccc4s3)n2)cc1 | binding, competition with immobilised ligand | 1 µM | 100%
c1cnn2ncc(-c3ccnc(N4CCC45COC5)n3)c2c1 | binding | 1 µM | 94%
CC(C)CC(=O)N1CCc2nc(-c3ccc(Br)cc3)nc(N(C)Cc3ccccc3)c2C1 | cell-free assay, competition with immobilised ligand | 0.1 µM | 99%
N[C@@H]1CCN(c2nccc(-c3cnn4ncccc34)n2)C1 | binding | 1 µM | 100%
O=C(c1ccc(Nc2ncc(Cl)c(-c3ccc(Cl)s3)n2)cc1)N1CCC(N2CCCC2)CC1 | binding, competition with immobilised ligand | 1 µM | 92%
CCN1CCN(Cc2ccc(C(=O)Nc3ccc(C)c(Oc4ccc5c(c4)CC(=O)N5)c3)cc2C(F)(F)F)CC1 | binding, competition with immobilised ligand | 1 µM | 77%
COc1ncc2cc3ccccc3nc2c1C#N | cell-free assay, competition with immobilised ligand | 5 µM | 100%
COc1cnc(Nc2cccc(S(N)(=O)=O)c2)nc1N1CCN(c2ccccc2)CC1 | binding, competition with immobilised ligand | 1 µM | 99%
CN(c1nccc(-c2cnn3ncccc23)n1)C1CC1 | binding | 1 µM | 86%
O=C(O)c1cc(-c2ccc(C3CCNCC3)cc2)c2ccc(-c3ccc(C(F)(F)F)cc3)cc2c1 | cell-free assay, competition with immobilised ligand | 1 µM | 100%
C=CC(=O)N1CCC(C(=O)NCC(=O)N2CCN(c3nc(-c4cnc(N)nc4C(F)F)nc(N4CCOCC4)n3)CC2)CC1 | binding, competition with immobilised ligand | 1 µM | 99%
Cc1nc(C2CCN(C(=O)c3ccc(OC(F)(F)F)cc3N)CC2)c2ncc(N3CCN(C)CC3)cc2n1 | cell-free assay, competition with immobilised ligand | 1 µM | 100%
COc1cnc(Nc2cccc(S(N)(=O)=O)c2)nc1N1CCN(c2ccccc2)C(=O)C1 | binding, competition with immobilised ligand | 1 µM | 100%
O=C(NCC1CCOCC1)c1n[nH]cc1NC(=O)c1c(F)cccc1F | binding, competition with immobilised ligand | 1 µM | 95%
CN(C)c1ncc(F)c(-c2cnn3ncccc23)n1 | binding | 1 µM | 100%
O=C(Nc1cccnn1)N1CC(C/C=C/c2cncc(Oc3ccc(C(F)(F)F)cn3)n2)C1 | cell-free assay, competition with immobilised ligand | 1 µM | 100%
c1cncc(-c2cccc(Nc3nccc(NC4CCCCC4)n3)c2)c1 | binding, competition with immobilised ligand | 10 µM | 99%
COc1ccnn2ncc(-c3ccnc(N(C)C)n3)c12 | binding | 1 µM | 100%
Cc1cc(-n2nc(Cc3cc(F)cc(C(F)(F)F)c3)nc2C)ccc1C(N)=O | cell-free assay, competition with immobilised ligand | 1 µM | 100%
